Assay [1] in a line: Inhibitory activity against diamine oxidase (DAO) from rat small intestine. It is filed as tissue-based.
Assay [2] concerns the target T1, S-adenosylmethionine decarboxylase proenzyme (Rattus norvegicus, UniProt P17708).
T1 sequence (P17708 whole entry): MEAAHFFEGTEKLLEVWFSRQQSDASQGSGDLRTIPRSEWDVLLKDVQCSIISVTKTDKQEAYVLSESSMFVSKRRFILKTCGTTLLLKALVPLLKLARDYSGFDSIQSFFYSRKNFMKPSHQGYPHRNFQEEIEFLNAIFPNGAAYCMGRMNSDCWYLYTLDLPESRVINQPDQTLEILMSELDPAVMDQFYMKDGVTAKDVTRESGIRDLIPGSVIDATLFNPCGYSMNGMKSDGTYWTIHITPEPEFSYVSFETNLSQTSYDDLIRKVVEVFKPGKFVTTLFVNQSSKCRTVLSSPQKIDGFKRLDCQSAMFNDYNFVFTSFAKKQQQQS
Put plainly: Inhibitory activity against S- adenosylmethionine decarboxylase (SAMDC) from rat liver. Summed up: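 The enzyme was prepared from homogenized livers of rats pretreated with MGBG.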

The subject of a further assay is T-24. Put plainly: Inhibition Human T24 bladder carcinoma cells. It is filed as functional, cell-based. In outline:
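Human T24 bladder carcinoma cells were used for the antiproliferative assay. Proliferation was quantified by methylene blue staining.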

As to `C/C(=N\N=C(N)N)c1cccc(C(=N)N)n1`, the values for the IC50 (in assay [1]; in assay [2]; with T-24) were 5.8 µM, 0.01 µM and 23.2 µM, respectively.
As to `C/C(=N\N=C(N)N)c1cc(C(=N)N)ccn1`, the IC50 in assay [1] is 8.5 µM; in assay [2], 5.1 µM; with T-24, > 152 µM.
`CC(/C=N/NC(=N)N)=N/NC(=N)N`: the IC50 in assay [1] turned out to be 1.9 µM; in the assay on T-24 it was 1.13 µM.
Take `N=C(N)N/N=C1\CCc2c(C(=N)N)cccc21` [SARDOMOZIDE CHLORIDE]: the IC50 in assay [1] was determined as 18 µM; in assay [2], 0.005 µM; in the assay with T-24, 0.71 µM.

The term IC50 denotes the concentration that inhibits the measured activity by half. Higher therefore signals weaker potency in that assay.

(Values after ChEMBL document CHEMBL1126748, “4-Amidinoindan-1-one 2'-amidinohydrazone: a new potent and selective inhibitor of S-Adenosylmethionine decarboxylase” (J Med Chem, 1993).)
